The test system of data set [1] is normal human dermal fibroblast (HDF) cells. Description: MTT cytotoxicity assay. It counts as cell-based. The settings on record: HDF cells, MTT. In short, it runs like this:
(§1)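 Human dermal fibroblasts grown in DMEM with 10% FBS, penicillin 100 units/mL, streptomycin 100 µg/mL and amphotericin B 0.25 µg/mL. Seeded at 2 × 10³ cells/well and left to adhere overnight at 37 °C, 5% CO2. Exposed to varying doses for 24 h, with 0.5% DMSO as untreated control. MTT at 1 mg/mL for 4 h at 37 °C. Formazan dissolved in DMSO and read at 570 nm. Viability expressed as % of control.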

A further data set is described as follows: MTT cytotoxicity assay. The data set is classed as cell-based, human. The settings on record: human, normal human dermal fibroblast (HDF) cells. In short, it runs like this:
as §1

The target in data set [2] is α-glucosidase from Saccharomyces cerevisiae (Saccharomyces cerevisiae, UniProt P53341). As to the kind of experiment: Enzyme kinetic study. The data set is classed as biochemical. In short, it runs like this: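 Yeast (S. cerevisiae) α-glucosidase, EC 3.2.1.20, kept at 0.02 U/mL. Run with and without test compound at several concentrations, across a range of p-NPG substrate concentrations. Inhibition type assigned from the Lineweaver–Burk plot. Ki taken from a secondary plot of slope against inhibitor concentration.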
α-glucosidase from Saccharomyces cerevisiae, sequence (P53341 whole entry): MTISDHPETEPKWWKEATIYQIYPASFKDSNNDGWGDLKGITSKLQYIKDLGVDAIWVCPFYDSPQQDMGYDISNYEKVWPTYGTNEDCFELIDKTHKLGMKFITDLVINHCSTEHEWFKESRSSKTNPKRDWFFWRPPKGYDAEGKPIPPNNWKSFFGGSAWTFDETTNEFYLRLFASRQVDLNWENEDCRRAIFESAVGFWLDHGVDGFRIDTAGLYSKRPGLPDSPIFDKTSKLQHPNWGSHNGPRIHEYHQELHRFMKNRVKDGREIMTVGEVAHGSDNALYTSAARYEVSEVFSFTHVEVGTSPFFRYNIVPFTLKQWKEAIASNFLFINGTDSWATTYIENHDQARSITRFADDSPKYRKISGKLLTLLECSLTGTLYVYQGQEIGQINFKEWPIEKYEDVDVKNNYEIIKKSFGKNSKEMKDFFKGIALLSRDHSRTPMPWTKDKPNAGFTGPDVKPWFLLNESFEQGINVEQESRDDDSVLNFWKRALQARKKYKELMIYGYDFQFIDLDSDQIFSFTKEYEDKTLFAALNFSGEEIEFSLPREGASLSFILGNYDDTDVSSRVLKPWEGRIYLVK

Structures are written as SMILES. A value given as a limit tells only on which side of the number the result lay.

`C[C@H]1CN(C(=O)Nc2ccc(C(F)(F)F)cc2)CCN1c1ccnc(Nc2ccc(Cl)c(O)c2)n1` [Compound 21c, (S)-4-(2-((4-chloro-3-hydroxyphenyl)amino)pyrimidin-4-yl)-3-methyl-N-(4-(trifluoromethyl)phenyl)piperazine-1-carboxamide]: the “cytotoxic effect on normal cells at given IC50 value” in data set [1] is “no cytotoxic effect”. Moreover, the CC50 at 24 h in the data set “MTT cytotoxicity assay” was determined as 23.1 µM. Besides, in data set [2], affinity was put at a Ki of 0.74 µM. The mode of inhibition entry in data set [2] (Lineweaver–Burk plots) is given as “competitive inhibitor”.

In the case of `C[C@H]1CN(C(=O)Nc2ccc(C(F)(F)F)cc2)CCN1c1ccnc(Nc2ccc(Cl)cc2)n1` [Compound 7c, (S)-4-(2-((4-chlorophenyl)amino)pyrimidin-4-yl)-3-methyl-N-(4-(trifluoromethyl)phenyl)piperazine-1-carboxamide], in “MTT cytotoxicity assay”, the midpoint of cytotoxicity, the CC50 at 24 h, lay at 42.3 µM. Turning to `C[C@H]1CN(C(=O)Nc2ccc(C(F)(F)F)cc2)CCN1c1ccnc(Nc2cccc([N+](=O)[O-])c2)n1` [Compound 17c, (S)-3-methyl-4-(2-((3-nitrophenyl)amino)pyrimidin-4-yl)-N-(4-(trifluoromethyl)phenyl)piperazine-1-carboxamide], the cytotoxic concentration (CC50) at 24 h in “MTT cytotoxicity assay” was 15.2 µM. In turn, `C[C@H]1CN(C(=O)Nc2ccc(C(F)(F)F)cc2)CCN1c1ccnc(Nc2ccc(Cl)c(OCc3ccccc3)c2)n1` [Compound 22c, (S)-4-(2-((3-(benzyloxy)-4-chlorophenyl)amino)pyrimidin-4-yl)-3-methyl-N-(4-(trifluoromethyl)phenyl)piperazine-1-carboxamide] registered a CC50 at 24 h in “MTT cytotoxicity assay” of over 200 µM.

(Values after publication PMC12222516 (Scientific Reports, 2025).)
